Our source for the IC50 values is ChEMBL document CHEMBL1128278, “Design, synthesis, and structure--activity relationship studies for a new imidazole series of J774 macrophage specific acyl-CoA:cholesterol acyltransferase (ACAT) inhibitors” (J Med Chem, 1995).

Usually IC50 stands for the concentration that inhibits the measured activity by half.

Experiment [1] is described as follows: Acyl coenzyme A:cholesterol acyltransferase inhibition in cell culture measured in murine J774 macrophages.
The target of experiment [2] is T1, Sterol O-acyltransferase 1 (Rattus norvegicus, UniProt O70536).
T1 sequence (O70536 whole entry): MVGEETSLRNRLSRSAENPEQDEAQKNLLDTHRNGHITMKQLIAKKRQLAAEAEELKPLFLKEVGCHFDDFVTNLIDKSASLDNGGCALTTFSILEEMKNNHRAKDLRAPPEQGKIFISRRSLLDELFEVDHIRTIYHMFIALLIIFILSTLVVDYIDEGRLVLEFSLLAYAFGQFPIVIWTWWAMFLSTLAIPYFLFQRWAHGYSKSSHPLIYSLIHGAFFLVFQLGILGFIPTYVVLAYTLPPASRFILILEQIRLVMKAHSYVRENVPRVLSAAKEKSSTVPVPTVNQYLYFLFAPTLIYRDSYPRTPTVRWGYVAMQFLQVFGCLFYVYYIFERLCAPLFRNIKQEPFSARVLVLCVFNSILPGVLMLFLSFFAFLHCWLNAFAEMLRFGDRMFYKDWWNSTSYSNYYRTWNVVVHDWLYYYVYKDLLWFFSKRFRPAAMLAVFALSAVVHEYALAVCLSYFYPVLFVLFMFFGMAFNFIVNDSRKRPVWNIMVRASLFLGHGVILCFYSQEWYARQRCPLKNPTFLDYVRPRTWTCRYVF
As to the kind of experiment: Concentration required to inhibit 50% activity of Acyl coenzyme A:cholesterol acyltransferase 1 in vitro using rat liver microsome. The format is microsomes. The procedure, abridged: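 Rat liver microsomes; ACAT activity read as [14C]cholesteryl oleate formed from [14C]oleoyl-CoA (pmol/min/mg). Inhibitors added in 5 µL DMSO. Duplicate assays with at least four inhibitor concentrations bracketing the IC50; IC50 is the concentration giving 50% inhibition of ACAT activity. Average range of replicates ±17%.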

For the compound `CCCCCCCN(CCCCCSc1nc(-c2ccc(OC)cc2)c(-c2ccc(OC)cc2)[nH]1)C(=O)Nc1ccc(F)cc1F`, the IC50 in experiment [1] was 80 nM; in experiment [2] (read-out: IC50) it was 140 nM. Take `CCOCCOCCN(CCCCCSc1nc(-c2ccccc2)c(-c2ccccc2)[nH]1)C(=O)Nc1ccc(F)cc1F`: the IC50 in experiment [1] was 4010 nM; in experiment [2] (read-out: IC50), 50 nM. In the same order, the values of `CCCCCCCN(CCCCCSc1nc(-c2ccco2)c(-c2ccco2)[nH]1)C(=O)Nc1ccc(F)cc1F` are 450 nM and 200 nM. In the same order, the values of `CCCCCCCN(CCCCCSc1nc(C2CCCCC2)c(C2CCCCC2)[nH]1)C(=O)Nc1ccc(F)cc1F` are 640 nM and 20 nM. Regarding `CCCCCCCN(CCCCCSc1nc(-c2ccc(OC)cc2)c(-c2ccc(OC)cc2)[nH]1)C(=O)Oc1ccccc1`, the IC50 was 32 nM in experiment [1] and 640 nM in experiment [2] (read-out: IC50). As for `CCCCCCCN(CCCCCSc1nc(-c2ccccc2OC)c(-c2ccccc2OC)[nH]1)C(=O)Nc1ccc(F)cc1F`, the IC50 was 2070 nM in experiment [1] and 350 nM in experiment [2] (read-out: IC50). For `CCCCCCCN(CCCCCSc1nc(-c2ccc(N(C)C)cc2)c(-c2ccc(N(C)C)cc2)[nH]1)C(=O)Nc1ccc(F)cc1F`, the concentration for half-maximal inhibition (IC50) in experiment [1] was determined as 80 nM; in experiment [2] (read-out: IC50), 50 nM. Consider `CC(C)NC(=O)N(CCN(C)CCSc1nc(-c2ccccc2)c(-c2ccccc2)[nH]1)CCN1CCOCC1`, for which the values for the IC50 in experiment [1] and in experiment [2] (read-out: IC50) were 6280 nM and 350 nM, respectively. `O=C(Nc1ccc(F)cc1F)N(CCCCCSc1nc(-c2ccccc2)c(-c2ccccc2)[nH]1)CCOCCO`: the IC50 in experiment [1] was determined as 6740 nM; in experiment [2] (read-out: IC50), 40 nM.

Consider `CCCCCCCN(CCCCCSc1nc(-c2ccc(O)cc2)c(-c2ccc(O)cc2)[nH]1)C(=O)Nc1ccc(F)cc1F`, for which the IC50 was determined as 4750 nM in experiment [1] and 2400 nM in experiment [2] (read-out: IC50). As to `CCCCCCCN(CCN(C)CCSc1nc(-c2ccccc2)c(-c2ccccc2)[nH]1)C(=O)Nc1ccc(F)cc1F`, the IC50 in experiment [1] was 1470 nM; in experiment [2] (read-out: IC50), 170 nM. For the compound `CCCCCCCN(CCCCCSc1nc(-c2ccccn2)c(-c2ccccn2)[nH]1)C(=O)Nc1ccc(F)cc1F`, the IC50 was 2250 nM in experiment [1] and 1000 nM in experiment [2] (read-out: IC50). Regarding `CCCCCCCN(CCCCCSc1nc(-c2ccc(OC)cc2)c(-c2ccc(OC)cc2)[nH]1)C(=O)NC(C)C`, the IC50 in experiment [1] amounted to 4 nM; in experiment [2] (read-out: IC50), 160 nM. For the compound `COCCOCCN(CCCCCSc1nc(-c2ccc(N(C)C)cc2)c(-c2ccc(N(C)C)cc2)[nH]1)C(=O)NC(C)C`, the IC50 in experiment [1] is 7510 nM; in experiment [2], “Not Active”.

On to `CCOCCOCCN(CCCCCSc1nc(-c2ccc(SC)cc2)c(-c2ccc(SC)cc2)[nH]1)C(=O)NC(C)C`, for which the values for the IC50 in experiment [1] and in experiment [2] (read-out: IC50) were 40 nM and 280 nM, respectively.

As to `CCCCCCCN(CCCCCSc1nc(C(C)C)c(C(C)C)[nH]1)C(=O)Nc1ccc(F)cc1F`, the IC50 was determined as 640 nM in experiment [1] and 20 nM in experiment [2] (read-out: IC50). As to `CCCCCCCN(CCCCCSc1nc2c([nH]1)-c1ccccc1OCOc1ccccc1-2)C(=O)Nc1ccc(F)cc1F`, the IC50 is 840 nM in experiment [1] and 30 nM in experiment [2] (read-out: IC50). In the case of `CCCCCCCN(CCCCCSc1nc(-c2ccc(N(C)C)cc2)c(-c2ccc(N(C)C)cc2)[nH]1)C(=O)Oc1ccccc1`, the values for the IC50 in experiment [1] and in experiment [2] (read-out: IC50) were 60 nM and 120 nM, respectively. As for `CCCCCCCN(CCCCCSc1nc(-c2ccc(C)cc2)c(-c2ccc(C)cc2)[nH]1)C(=O)Nc1ccc(F)cc1F`, the half-maximal inhibitory concentration (IC50) is 290 nM in experiment [1] and 80 nM in experiment [2] (read-out: IC50). `CCCCCCCN(CCOCCSc1nc(-c2ccccc2)c(-c2ccccc2)[nH]1)C(=O)Nc1ccc(F)cc1F`: the IC50 in experiment [1] was determined as 3980 nM; in experiment [2] (read-out: IC50) it was 80 nM. Regarding `CCCCCCCN(CCCCCSc1nc(-c2ccc(F)cc2)c(-c2ccc(F)cc2)[nH]1)C(=O)Nc1ccc(F)cc1F`, the IC50 stood at 3500 nM in experiment [1] and 40 nM in experiment [2] (read-out: IC50).

Turning to `CCCCCCCN(CCCCCSc1nc(-c2ccc(OC)cc2)c(-c2ccc(OC)cc2)[nH]1)C(=O)CC1CCCCC1`, the values for the IC50 in experiment [1] and in experiment [2] (read-out: IC50) were 29 nM and 11 nM, respectively.

Consider `CC(C)NC(=O)N(CCCCCSc1nc(-c2ccccc2)c(-c2ccccc2)[nH]1)CCOCCO`, for which the IC50 is 6840 nM in experiment [1] and 90 nM in experiment [2] (read-out: IC50). As to `COc1ccc(-c2nc(SCCCCCN(CCCCCO)C(=O)NC(C)C)[nH]c2-c2ccc(OC)cc2)cc1`, in experiment [1], the IC50 is 1000 nM.

With `CCCCOCCN(CCCCCSc1nc(-c2ccccc2)c(-c2ccccc2)[nH]1)C(=O)Nc1ccc(F)cc1F`, the IC50 in experiment [1] amounted to 1750 nM; in experiment [2] (read-out: IC50), 70 nM.

`CCN(CC)CCN(CCCCCSc1nc(-c2ccccc2)c(-c2ccccc2)[nH]1)C(=O)Nc1ccc(F)cc1F`: the IC50 in experiment [1] is 2180 nM; in experiment [2] (read-out: IC50), 80 nM. Take `CCN(CC)CCN(CCCCCSc1nc(-c2ccccc2)c(-c2ccccc2)[nH]1)C(=O)NC(C)C`: the IC50 in experiment [1] was determined as 580 nM; in experiment [2] (read-out: IC50), 660 nM. `CCCCCCCN(CCOCCSc1nc(-c2ccccc2)c(-c2ccccc2)[nH]1)C(=O)NC(C)C`: the IC50 in experiment [1] stood at 990 nM; in experiment [2] (read-out: IC50), 190 nM. As to `COc1ccc(-c2nc(SCCCCCN(CCN3CCOCC3)C(=O)Nc3ccc(F)cc3F)[nH]c2-c2ccc(OC)cc2)cc1`, the results for the IC50 in experiment [1] and in experiment [2] (read-out: IC50) were 1340 nM and 270 nM, respectively. In the same order, the values of `CCCCCCCN(CCCCCSc1nc2c([nH]1)-c1ccccc1Oc1ccccc1-2)C(=O)Nc1ccc(F)cc1F` are 1720 nM and 60 nM. Regarding `CCCCCCCN(CCOCCSc1nc(-c2ccc(OC)cc2)c(-c2ccc(OC)cc2)[nH]1)C(=O)NC(C)C`, the IC50 in experiment [1] was determined as 340 nM; in experiment [2] (read-out: IC50) it was 850 nM. In the same order, the values of `CCCCCCCN(CCCCCSc1nc(-c2cccs2)c(-c2cccs2)[nH]1)C(=O)Nc1ccc(F)cc1F` are 940 nM and 60 nM. `CCCCCCCN(CCCCCSc1nc(-c2cccc(OC)c2)c(-c2cccc(OC)c2)[nH]1)C(=O)Nc1ccc(F)cc1F`: the half-inhibitory concentration (IC50) was determined as 360 nM in experiment [1] and 40 nM in experiment [2] (read-out: IC50). Regarding `CCCCCCCN(CCOCCSc1nc(-c2ccc(OC)cc2)c(-c2ccc(OC)cc2)[nH]1)C(=O)Nc1ccc(F)cc1F`, the IC50 amounted to 500 nM in experiment [1] and 2300 nM in experiment [2] (read-out: IC50). In the same order, the values of `CCCCCCCN(CCCCCSc1nc(CCC)c(CCC)[nH]1)C(=O)Nc1ccc(F)cc1F` are 2700 nM and 60 nM.

For the compound `CCCCCCCN(CCCCCSc1nc(-c2ccc(S(C)(=O)=O)cc2)c(-c2ccc(S(C)(=O)=O)cc2)[nH]1)C(=O)Nc1ccc(F)cc1F`, the IC50 in experiment [1] was 2020 nM; in experiment [2] (read-out: IC50) it was more than 50000 nM. As for `COCCOCCN(CCCCCSc1nc(-c2ccc(OC)cc2)c(-c2ccc(OC)cc2)[nH]1)C(=O)Nc1ccc(F)cc1F`, the results for the half-maximal inhibitory concentration (IC50) in experiment [1] and in experiment [2] (read-out: IC50) were 250 nM and 340 nM, respectively. In the same order, the values of `CCCCCCCN(CCCCCSc1nc(-c2ccc(SC)cc2)c(-c2ccc(SC)cc2)[nH]1)C(=O)Nc1ccc(F)cc1F` are 50 nM and 70 nM.

`COc1ccc(-c2nc(SCCCOCCN(CCOCCO)C(=O)NC(C)C)[nH]c2-c2ccc(OC)cc2)cc1`: the IC50 in experiment [1] amounted to 2420 nM; in experiment [2] (read-out: IC50), 480 nM. In the same order, the values of `O=C(Nc1ccc(F)cc1F)N(CCCCCSc1nc(-c2ccccc2)c(-c2ccccc2)[nH]1)CCN1CCOCC1` are 880 nM and 70 nM. For the compound `CCCCCCCN(CCN(C)CCSc1nc(-c2ccccc2)c(-c2ccccc2)[nH]1)C(=O)NC(C)C`, the figures for the IC50 in experiment [1] and in experiment [2] (read-out: IC50) were 2400 nM and 260 nM, respectively.
